# Screens: PubChem, several laboratories
# Shown are actives, neighbours in structure and some others; about 4.2% of the full set was active somewhere.
# KCC2 mod = KCC2 cotransporter modulators, thallium flux, primary screen, cell-based, HEK293 KCC2, FluoZin-2 fluorescence, MLSMR; Solute carrier family 12 member 5 (Homo sapiens), Q9H2X9; B-score of Tl+ flux slope (higher = more flux/activation; lower = inhibition) at 10 µM; KCC2 cells, thallium flux FluoZin-2 fluorescence; 190,000 tested, 2.2% active;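 active = thallium flux slope and its plate-corrected score both differing from the plate sample mean at a set confidence after two filtering rounds, in either direction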;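 also: slope of fluorescence scaled to starting intensity during 10 to 20 s after thallium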
# Target sequence (Q9H2X9 whole entry, looked up): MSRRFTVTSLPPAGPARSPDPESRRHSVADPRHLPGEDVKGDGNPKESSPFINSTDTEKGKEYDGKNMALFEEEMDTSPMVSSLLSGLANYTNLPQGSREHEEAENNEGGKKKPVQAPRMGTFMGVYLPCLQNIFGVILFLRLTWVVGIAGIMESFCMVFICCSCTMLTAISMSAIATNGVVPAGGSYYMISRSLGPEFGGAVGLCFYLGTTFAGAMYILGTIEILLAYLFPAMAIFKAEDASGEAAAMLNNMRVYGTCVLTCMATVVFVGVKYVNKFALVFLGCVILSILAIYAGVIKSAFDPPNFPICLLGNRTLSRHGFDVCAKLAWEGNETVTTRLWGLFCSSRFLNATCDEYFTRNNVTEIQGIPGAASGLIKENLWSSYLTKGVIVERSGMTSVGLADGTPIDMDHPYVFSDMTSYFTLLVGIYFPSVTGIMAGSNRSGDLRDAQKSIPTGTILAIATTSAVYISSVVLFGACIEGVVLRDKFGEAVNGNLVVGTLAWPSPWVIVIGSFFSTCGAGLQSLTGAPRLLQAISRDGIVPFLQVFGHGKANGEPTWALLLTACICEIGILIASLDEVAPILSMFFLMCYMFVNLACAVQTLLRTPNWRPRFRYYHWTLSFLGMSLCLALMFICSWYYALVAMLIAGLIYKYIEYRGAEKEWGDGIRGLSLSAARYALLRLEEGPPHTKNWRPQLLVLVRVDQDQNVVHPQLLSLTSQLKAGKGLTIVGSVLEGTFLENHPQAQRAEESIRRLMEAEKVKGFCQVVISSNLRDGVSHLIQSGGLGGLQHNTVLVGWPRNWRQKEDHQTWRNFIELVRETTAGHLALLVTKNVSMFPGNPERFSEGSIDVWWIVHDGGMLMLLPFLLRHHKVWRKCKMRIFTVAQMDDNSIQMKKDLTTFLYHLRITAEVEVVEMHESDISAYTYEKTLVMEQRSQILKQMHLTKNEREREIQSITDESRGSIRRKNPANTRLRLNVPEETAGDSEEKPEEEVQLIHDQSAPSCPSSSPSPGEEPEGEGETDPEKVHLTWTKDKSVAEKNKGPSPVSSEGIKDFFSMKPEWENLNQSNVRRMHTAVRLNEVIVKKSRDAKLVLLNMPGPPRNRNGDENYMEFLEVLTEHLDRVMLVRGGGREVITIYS
# KCNQ1 block = inhibitors of human KCNQ1 channel, primary screen, cell-based, thallium flux, high-throughput; B-score at 10 µM; AID 2642, 2010; 310,000 tested, 1.3% active; Potassium voltage-gated channel subfamily KQT member 1 (Homo sapiens), P51787; CHO-K1 KCNQ1, FluxOR thallium flux fluorescence; active compounds read high;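 active = compounds whose thallium flux B-score, printed positive for inhibition, exceeds three library SD while starting fluorescence stays within three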;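 also: channel opened by potassium depolarization with thallium stimulus after 20 min compound exposure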
# SUMO Mot1 rescue = yeast Mot1-301 growth rescue at high temperature, primary screen, SUMOylation pathway inhibitor project, S. cerevisiae, ATP luminescence, 38.5C | S. cerevisiae Mot1-301 growth rescue; percent above DMSO median, 100 means doubled | growth rescue, % at 18.8 µM | 320,000 tested, 1% active;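 active = every valid replicate shows activation above 250% relative to neutral control wells; inactive = the rest, any valid replicate at or below 250%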;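 also: OY570 slx delta 5 strain wells were the positive control but not used for scaling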
# AI-2 QS modul = Vibrio harveyi AI-2 quorum sensing modulators, primary screen, JMH597 strain, luminescence/OD600 ratio. Vibrio harveyi JMH597 AI-2 luminescence/OD600 ratio, 9 h; active compounds read low; strain lacks LuxN and CqsS sensors; 0 = neutral-control median. activity change, % at 7.5 µM. 300,000 tested, 0.4% active. AID 2094, 2009; in the data active = activity change below about -75%, passing the limit was not always enough;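 also: luminescence divided by OD600 gain over 9 h not by final OD600 alone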
# hERG protect = hERG rescue from dofetilide block, primary screen, cell-based, CHO-hERG, FluxOR thallium flux, dofetilide IC70 | Voltage-gated inwardly rectifying potassium channel KCNH2 (Homo sapiens), Q12809 | dofetilide IC70 present | activation (rescue from dofetilide block), less the hit threshold, % at 10 µM | 310,000 tested, 0.51% active | AID 1511, 2009;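 active = activation above the mean of controls blocked by dofetilide plus 5 SD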;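 also: thallium influx through hERG after potassium depolarization seen as dye fluorescence rise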
# KCNQ1 pot = potentiators or activators of KCNQ1 channel, primary screen, cell-based, thallium flux, high-throughput; Potassium voltage-gated channel subfamily KQT member 1 (Homo sapiens), P51787; CHO-K1 KCNQ1, thallium flux FluxOR fluorescence; active compounds read high; B-score at 10 µM; 310,000 tested, 0.35% active;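 active = fluorescence ratio B-score, a plate-corrected score, at least three library SD, with initial intensity B-score within 5 SD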
#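 Assay system: stable KCNQ1 CHO-K1 line; medium: assay buffer, equal DMSO in all wells; timing: 90 min dye loading and 20 min compound exposure, both at room temperature; technique: kinetic FluxOR thallium fluorescence, 10-s 1-Hz baseline, 110-s post-stimulus read; read-out basis: B score of baseline-normalized fluorescence ratio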
# KCNQ1 inh valid = KCNQ1 potassium channel inhibitors, confirmation, cell-based, Tl flux, duplicate; shares compounds with KCNQ1 block; KCNQ1 cell line, FluxOR thallium flux fluorescence; inhibition, % at 10 µM; 1,600 tested, 93% active; AID 588353, 2011;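 active = primary screen active, with duplicate mean exceeding buffer control mean plus 3 SD of buffer wells, cut at about 28% in these data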;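 also: 0% = buffer control ratio and 100% = XE991 inhibitor control ratio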
# CHO KCNQ1 ctr = thallium flux effects in parental CHO cells, counter-screen for KCNQ1 inhibitor project, cell-based, Tl flux | AID 588366, 2011 | fluorescence ratio (Tl flux) at 10 µM | shares compounds with KCNQ1 block | parental CHO-K1, FluxOR thallium flux fluorescence ratio; active compounds read low; zero means no signal rise above baseline | 1,600 tested, 21% active;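 active = mean of duplicate thallium-flux fluorescence ratios in parental host cells more than 5 SD below the buffer control mean, cut at about 0.38 in these data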;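 also: ratio is peak minus minimum fluorescence divided by baseline fluorescence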
# KCNQ1 ephys val = KCNQ1 channel inhibitors, confirmation, orthogonal assay, cell-based, automated electrophysiology. shares compounds with KCNQ1 block. KCNQ1-CHO cells, automated patch clamp current. calls only at 10 µM. 490 tested, 20% active. AID 624120, 2012;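 active = KCNQ1 current drop exceeding 3 SD of negative control wells, seen in both duplicate runs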;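 also: steady state current during a 2 s step from -80 to +40 mV; negative values mean current inhibition and positive values mean potentiation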
# KCNQ2 spec = KCNQ2 channel inhibition, selectivity assay for KCNQ1 inhibitor project, cell-based; shares compounds with KCNQ1 block; KCNQ2 cells, FluxOR thallium flux fluorescence; inhibition, % at 10 µM; 1,600 tested, 71% active;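 active = mean percent inhibition of the KCNQ2 thallium signal more than 5 SD above the buffer-only control wells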;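 also: KCNQ2 expressed in CHO cells; 0% = buffer control wells and 100% = XE-991 inhibitor control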
# KCNQ1 KCNE1 spec = KCNQ1/KCNE1 channel inhibition, selectivity assay for KCNQ1 inhibitor project, CHO-K1 cells, thallium flux, FluxOR. FluxOR thallium flux fluorescence. inhibition, % at 10 µM. 1,600 tested, 77% active. shares compounds with KCNQ1 block;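 active = mean percent inhibition of duplicate wells above the buffer-only control mean plus 3 SD of those controls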;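 also: 0% = buffer only wells and 100% = XE-991 inhibitor control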
# * = called active by the depositor; i = inactive; . = no result given; + = active, no number.
SMILES,KCC2 mod,KCNQ1 block,SUMO Mot1 rescue,AI-2 QS modul,hERG protect,KCNQ1 pot,KCNQ1 inh valid,CHO KCNQ1 ctr,KCNQ2 spec,KCNQ1 KCNE1 spec,others
CC(Oc1cccc(Cl)c1)C(=O)Nc1ccccc1N1CCCCC1 (stereo not given),.,9*,-3,22,-11,i,116*,0.47,84%*,138%*,KCNQ1 ephys val=i
CSc1ccc(OC2CCCCC2NS(=O)(=O)c2ccc(Cl)cc2)cc1 (stereo not given),0.17,6*,7,-3,-8,i,120*,0.41,115%*,142%*,KCNQ1 ephys val=i
O=C(Cc1ccc(S(=O)(=O)N2CCOCC2)s1)Nc1cc(C(F)(F)F)cc(C(F)(F)F)c1,.,.,-3,.,.,.,.,.,.,.,
O=C(CC(=O)c1ccccc1)Nc1cc(C(F)(F)F)ccc1Cl,-0.099,i,-1,17,-6,i,.,.,.,.,
CCOC(=O)C1=C(N)Oc2ccc3ccccc3c2C1c1cccc(O)c1 (stereo not given),.,6*,0,3,-8,i,116*,0.39,122%*,123%*,KCNQ1 ephys val=i
Oc1ccccc1CNc1cnc2ccccc2c1,-0.63,i,-4,12,-17,i,.,.,.,.,
COc1ccc(Nc2nc(-c3ccccc3)nc3ccccc23)c(OC)c1,0.33,11*,-14,-6,-8,i,+,0.41,108%*,i,KCNQ1 ephys val=i
O=C(c1ccc(Cl)cc1)C1CCN(C(=O)C2CC2)CC1,-0.33,i,-16,3,-11,i,.,.,.,.,
OC1(c2cccc(C(F)(F)F)c2)CCN(c2ncnc3c2[nH]c2ccccc23)CC1,.,7*,-14,23,-25,i,134*,0.37*,119%*,146%*,
CCOC(=O)C1=C(CN2CCOCC2)NC(=O)NC1c1cc(C)ccc1C (stereo not given),0.61,i,102,29,-2,i,.,.,.,.,
CC(C)COC(=O)NCCOC(=O)Nc1cccc(Cl)c1,0.33,8*,6,4,-13,i,124*,0.46,113%*,91%*,KCNQ1 ephys val=+
O=S(=O)(c1ccccc1)c1nc(Nc2cccc(O)c2)sc1Cl,-0.87,7*,-12,-25,-34,i,94*,0.38,78%*,44%*,KCNQ1 ephys val=i
CC(C)(C)c1ccc(NC(=O)COc2ccc(-n3ccnc3)cc2)cc1,.,7*,34,20,-17,i,130*,0.47,74%*,40%*,
